pKi: −log10 of the molar value.
Experiments:
[1] = target: Sodium-dependent serotonin transporter (Homo sapiens) (UniProt P31645); assay: % Decrease of 5-HT carrier-receptor -bound radioactivity using paroxetine as a radioligand.; parameters: concentration or dose not given beside the values
Method in brief: (§1)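 Preliminary screen of receptors isolated from rat or pig tissues, run with minor changes to standard procedures. Each compound was tested at a single fixed concentration for each receptor. The read-out was the percent decrease in binding of the named radioligand.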

[2] = target: T1, 5-hydroxytryptamine receptor 1A (Homo sapiens) (UniProt P08908); assay: Percent decrease in 5-hydroxytryptamine 1A receptor binding using 8-OH-DPAT; parameters: concentration or dose not given beside the values; method in brief: as §1
T1 sequence (whole entry): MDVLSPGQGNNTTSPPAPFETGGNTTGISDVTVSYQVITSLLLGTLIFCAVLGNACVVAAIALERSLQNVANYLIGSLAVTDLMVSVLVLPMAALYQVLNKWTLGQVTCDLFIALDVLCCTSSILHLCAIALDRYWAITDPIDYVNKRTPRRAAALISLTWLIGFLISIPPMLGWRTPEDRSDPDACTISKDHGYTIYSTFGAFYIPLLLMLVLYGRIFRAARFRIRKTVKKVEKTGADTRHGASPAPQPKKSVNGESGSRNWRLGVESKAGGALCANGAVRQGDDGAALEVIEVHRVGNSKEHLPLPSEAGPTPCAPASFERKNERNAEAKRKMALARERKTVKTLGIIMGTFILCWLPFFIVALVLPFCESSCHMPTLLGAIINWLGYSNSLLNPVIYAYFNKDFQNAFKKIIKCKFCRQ

[3] = target: Serotonin 2 (5-HT2) receptor (Homo sapiens) (UniProt P41595+P28223+P28335); assay: (§2) Percent decrease in 5-hydroxytryptamine 2 receptor binding using ketanserin; type: protein assay; parameters: scale not given: the % may be the effect or the level left; method in brief: as §1
[4] = target: Serotonin 2 (5-HT2) receptor (Rattus norvegicus, UniProt P30994+P08909+P14842); assay: Binding affinity against 5-hydroxytryptamine 2 receptor in rat striatum using [3H]-RP62203; type: tissue-based
[5] = target: T2, Adenosine receptor A1 (Homo sapiens) (UniProt P30542); assay: Percent decrease in Adenosine A1 receptor binding using CPDPX; parameters: scale not given: the % may be the effect or the level left
T2 sequence (whole entry): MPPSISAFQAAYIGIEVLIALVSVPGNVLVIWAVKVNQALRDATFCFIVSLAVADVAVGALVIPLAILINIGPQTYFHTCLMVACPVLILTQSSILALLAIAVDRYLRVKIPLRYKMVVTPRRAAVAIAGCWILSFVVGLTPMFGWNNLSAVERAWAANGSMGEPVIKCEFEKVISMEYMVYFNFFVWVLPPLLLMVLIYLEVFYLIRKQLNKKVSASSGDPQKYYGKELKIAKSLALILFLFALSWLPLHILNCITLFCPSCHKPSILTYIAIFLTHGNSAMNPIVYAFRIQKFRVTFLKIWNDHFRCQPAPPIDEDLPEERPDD

[6] = target: Angiotensin II receptor (Homo sapiens) (UniProt P30556+P50052); assay: Percent decrease of Angiotensin II receptor binding; type: protein assay; parameters: concentration or dose not given beside the values; method in brief: as §1
[7] = target: GABA-A receptor; anion channel (Homo sapiens) (UniProt P14867+P47870+P18507+P28472+P48169+Q99928+Q9UN88+P34903+O00591+O14764+Q8N1C3+P18505+P78334+P47869+P31644+Q16445); assay: Displacement of muscimol from GABA-A receptor; type: protein-complex assay; method in brief: as §1
[8] = Percent decrease in Bradykinin receptor binding; parameters: concentration or dose not given beside the values; method in brief: as §1
D(1A) dopamine receptor = D(1A) dopamine receptor (Rattus norvegicus, UniProt P18901); assay: Binding affinity against Dopamine receptor D1 of rat striatal receptor using [3H]SCH-23390
Method in brief: (§3)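 Rat striatal receptor preparations were used, with [3H]SCH23390 for D1, [3H]spiperone for D2 and [3H]RP62203 for 5-HT2. Ki ([…]) was derived from competitive displacement of the radioligand, with n = 3–7.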

D(2) dopamine receptor = D(2) dopamine receptor (Rattus norvegicus, UniProt P61169); assay: Binding affinity against Dopamine receptor D2 of rat striatal mambranes using [3H]spiperone; method in brief: as §3
D(2) dopamine receptor, sequence (P61169 whole entry): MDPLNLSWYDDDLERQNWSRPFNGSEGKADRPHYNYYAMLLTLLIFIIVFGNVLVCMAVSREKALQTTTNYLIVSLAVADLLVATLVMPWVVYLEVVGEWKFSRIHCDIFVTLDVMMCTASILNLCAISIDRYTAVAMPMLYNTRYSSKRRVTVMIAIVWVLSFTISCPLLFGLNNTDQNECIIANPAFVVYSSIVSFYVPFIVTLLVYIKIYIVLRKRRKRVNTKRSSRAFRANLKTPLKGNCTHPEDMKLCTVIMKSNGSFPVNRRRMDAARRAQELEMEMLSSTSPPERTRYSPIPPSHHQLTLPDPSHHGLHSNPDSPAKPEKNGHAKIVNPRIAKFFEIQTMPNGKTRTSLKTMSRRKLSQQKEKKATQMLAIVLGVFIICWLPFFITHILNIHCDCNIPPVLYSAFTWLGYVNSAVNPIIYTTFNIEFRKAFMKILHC

[9] = Percent decrease of Endothelin receptor binding using [125I]sarafotoxin; parameters: concentration or dose not given beside the values
[10] = target: Sulfonylurea receptors; K-ATP channels (Homo sapiens) (UniProt Q14654+O60706+Q09428+Q15842); assay: Percent inhibition of glibenclamide binding to K+ channel; type: protein-complex assay; parameters: concentration or dose not given beside the values; method in brief: as §1
Sulfonylurea receptors; K-ATP channels (Homo sapiens), sequence (O60706 whole entry, looked up): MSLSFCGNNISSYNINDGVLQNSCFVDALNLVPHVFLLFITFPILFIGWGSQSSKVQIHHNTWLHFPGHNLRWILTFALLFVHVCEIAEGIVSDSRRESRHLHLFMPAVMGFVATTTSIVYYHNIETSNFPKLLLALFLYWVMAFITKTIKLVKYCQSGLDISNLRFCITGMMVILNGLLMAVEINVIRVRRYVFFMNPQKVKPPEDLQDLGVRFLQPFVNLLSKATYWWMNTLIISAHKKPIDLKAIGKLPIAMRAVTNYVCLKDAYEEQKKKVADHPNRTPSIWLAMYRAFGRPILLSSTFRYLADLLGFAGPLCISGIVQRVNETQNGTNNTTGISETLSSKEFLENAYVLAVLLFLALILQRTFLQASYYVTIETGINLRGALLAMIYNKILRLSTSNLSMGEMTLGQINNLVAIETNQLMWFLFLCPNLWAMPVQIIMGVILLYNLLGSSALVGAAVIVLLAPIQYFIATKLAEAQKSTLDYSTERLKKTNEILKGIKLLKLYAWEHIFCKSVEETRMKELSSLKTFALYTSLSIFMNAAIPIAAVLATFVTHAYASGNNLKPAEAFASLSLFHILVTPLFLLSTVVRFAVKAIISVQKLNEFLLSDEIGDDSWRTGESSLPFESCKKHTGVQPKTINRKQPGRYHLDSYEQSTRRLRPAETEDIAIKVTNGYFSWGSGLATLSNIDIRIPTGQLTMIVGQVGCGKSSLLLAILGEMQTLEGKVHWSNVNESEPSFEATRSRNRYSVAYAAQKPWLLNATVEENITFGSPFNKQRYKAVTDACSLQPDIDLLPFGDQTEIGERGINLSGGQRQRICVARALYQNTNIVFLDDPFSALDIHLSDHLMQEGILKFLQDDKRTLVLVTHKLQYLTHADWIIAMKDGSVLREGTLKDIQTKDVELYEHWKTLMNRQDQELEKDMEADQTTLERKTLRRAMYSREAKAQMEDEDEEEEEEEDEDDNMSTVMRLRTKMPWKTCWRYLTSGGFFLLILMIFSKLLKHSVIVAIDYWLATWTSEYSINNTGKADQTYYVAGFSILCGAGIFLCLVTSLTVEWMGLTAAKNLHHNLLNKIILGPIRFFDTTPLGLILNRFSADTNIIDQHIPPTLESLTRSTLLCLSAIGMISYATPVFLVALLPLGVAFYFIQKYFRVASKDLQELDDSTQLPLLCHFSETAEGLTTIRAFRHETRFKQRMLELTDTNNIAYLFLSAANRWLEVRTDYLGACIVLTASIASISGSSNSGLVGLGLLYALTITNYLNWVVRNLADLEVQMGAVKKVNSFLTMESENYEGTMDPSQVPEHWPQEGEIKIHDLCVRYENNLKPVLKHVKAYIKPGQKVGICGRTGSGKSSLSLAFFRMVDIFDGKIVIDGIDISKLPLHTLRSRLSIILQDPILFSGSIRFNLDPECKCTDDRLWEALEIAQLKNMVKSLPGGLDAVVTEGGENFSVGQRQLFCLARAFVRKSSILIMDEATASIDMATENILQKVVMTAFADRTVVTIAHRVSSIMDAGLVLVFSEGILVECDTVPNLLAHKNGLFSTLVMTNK
Sulfonylurea receptors; K-ATP channels (Homo sapiens), sequence (Q09428 whole entry, looked up): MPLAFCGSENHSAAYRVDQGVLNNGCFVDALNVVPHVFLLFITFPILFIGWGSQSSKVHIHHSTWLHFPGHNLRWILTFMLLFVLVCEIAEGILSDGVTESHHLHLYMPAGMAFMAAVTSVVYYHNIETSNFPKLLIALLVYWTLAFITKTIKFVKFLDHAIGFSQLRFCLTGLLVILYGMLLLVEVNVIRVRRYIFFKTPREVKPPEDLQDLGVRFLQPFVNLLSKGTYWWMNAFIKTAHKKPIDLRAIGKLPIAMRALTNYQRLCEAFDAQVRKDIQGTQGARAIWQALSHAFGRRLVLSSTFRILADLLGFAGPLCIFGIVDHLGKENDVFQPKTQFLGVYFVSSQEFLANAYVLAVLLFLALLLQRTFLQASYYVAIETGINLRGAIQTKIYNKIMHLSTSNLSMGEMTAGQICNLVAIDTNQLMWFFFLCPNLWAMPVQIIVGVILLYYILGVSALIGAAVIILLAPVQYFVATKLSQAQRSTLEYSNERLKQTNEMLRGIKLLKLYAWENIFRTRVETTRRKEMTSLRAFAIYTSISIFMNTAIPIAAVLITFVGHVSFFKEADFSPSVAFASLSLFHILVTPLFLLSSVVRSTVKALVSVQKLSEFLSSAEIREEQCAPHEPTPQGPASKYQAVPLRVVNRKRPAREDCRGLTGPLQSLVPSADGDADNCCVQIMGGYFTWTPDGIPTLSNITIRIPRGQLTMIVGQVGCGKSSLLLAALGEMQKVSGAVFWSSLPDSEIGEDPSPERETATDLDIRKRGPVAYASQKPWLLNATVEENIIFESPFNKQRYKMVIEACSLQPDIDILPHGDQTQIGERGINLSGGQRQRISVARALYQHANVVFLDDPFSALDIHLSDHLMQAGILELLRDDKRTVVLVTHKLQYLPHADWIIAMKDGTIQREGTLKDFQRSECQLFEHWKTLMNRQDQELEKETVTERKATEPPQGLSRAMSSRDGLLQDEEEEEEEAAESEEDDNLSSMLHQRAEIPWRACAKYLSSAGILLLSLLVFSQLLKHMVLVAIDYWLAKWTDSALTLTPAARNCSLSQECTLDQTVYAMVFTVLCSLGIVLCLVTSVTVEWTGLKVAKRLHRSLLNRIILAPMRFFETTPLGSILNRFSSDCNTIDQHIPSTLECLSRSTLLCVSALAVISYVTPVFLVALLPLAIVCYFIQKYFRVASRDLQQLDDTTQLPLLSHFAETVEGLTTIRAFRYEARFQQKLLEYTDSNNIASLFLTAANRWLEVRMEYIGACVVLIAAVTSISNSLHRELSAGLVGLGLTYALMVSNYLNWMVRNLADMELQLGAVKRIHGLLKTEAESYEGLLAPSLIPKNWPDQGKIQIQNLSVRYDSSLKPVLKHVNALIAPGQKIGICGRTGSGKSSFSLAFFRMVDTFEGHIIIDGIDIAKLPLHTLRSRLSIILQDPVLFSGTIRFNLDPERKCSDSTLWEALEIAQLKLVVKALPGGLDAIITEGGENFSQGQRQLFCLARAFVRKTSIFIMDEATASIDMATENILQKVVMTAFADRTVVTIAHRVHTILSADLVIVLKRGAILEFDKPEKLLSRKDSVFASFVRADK
Sulfonylurea receptors; K-ATP channels (Homo sapiens), sequence (Q14654 whole entry, looked up): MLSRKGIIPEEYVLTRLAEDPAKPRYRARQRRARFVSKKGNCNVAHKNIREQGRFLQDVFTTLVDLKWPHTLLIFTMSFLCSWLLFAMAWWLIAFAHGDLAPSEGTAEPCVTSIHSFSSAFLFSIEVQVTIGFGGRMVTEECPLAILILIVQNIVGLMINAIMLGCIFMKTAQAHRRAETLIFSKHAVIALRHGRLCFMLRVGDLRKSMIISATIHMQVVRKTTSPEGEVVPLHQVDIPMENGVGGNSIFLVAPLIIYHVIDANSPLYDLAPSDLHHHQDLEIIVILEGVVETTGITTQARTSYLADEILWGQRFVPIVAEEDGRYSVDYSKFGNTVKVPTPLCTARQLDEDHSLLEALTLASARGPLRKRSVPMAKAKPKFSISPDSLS
Sulfonylurea receptors; K-ATP channels (Homo sapiens), sequence (Q15842 whole entry, looked up): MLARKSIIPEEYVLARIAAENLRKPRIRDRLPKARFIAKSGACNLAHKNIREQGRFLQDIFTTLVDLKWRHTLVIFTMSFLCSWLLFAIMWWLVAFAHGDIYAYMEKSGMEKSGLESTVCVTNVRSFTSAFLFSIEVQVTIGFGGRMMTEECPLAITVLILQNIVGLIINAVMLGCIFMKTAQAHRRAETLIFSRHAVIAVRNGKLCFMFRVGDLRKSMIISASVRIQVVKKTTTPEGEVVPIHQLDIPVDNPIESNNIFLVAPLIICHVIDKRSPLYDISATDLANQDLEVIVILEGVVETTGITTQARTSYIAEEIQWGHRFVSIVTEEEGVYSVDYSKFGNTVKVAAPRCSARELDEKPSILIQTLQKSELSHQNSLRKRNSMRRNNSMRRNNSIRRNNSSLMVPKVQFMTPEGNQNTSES

[11] = target: T3, Muscarinic acetylcholine receptor M1 (Homo sapiens) (UniProt P11229); assay: Percent decrease of Muscarinic acetylcholine receptor M1 binding using pirenzepine; parameters: scale not given: the % may be the effect or the level left; method in brief: as §1
T3 sequence (whole entry): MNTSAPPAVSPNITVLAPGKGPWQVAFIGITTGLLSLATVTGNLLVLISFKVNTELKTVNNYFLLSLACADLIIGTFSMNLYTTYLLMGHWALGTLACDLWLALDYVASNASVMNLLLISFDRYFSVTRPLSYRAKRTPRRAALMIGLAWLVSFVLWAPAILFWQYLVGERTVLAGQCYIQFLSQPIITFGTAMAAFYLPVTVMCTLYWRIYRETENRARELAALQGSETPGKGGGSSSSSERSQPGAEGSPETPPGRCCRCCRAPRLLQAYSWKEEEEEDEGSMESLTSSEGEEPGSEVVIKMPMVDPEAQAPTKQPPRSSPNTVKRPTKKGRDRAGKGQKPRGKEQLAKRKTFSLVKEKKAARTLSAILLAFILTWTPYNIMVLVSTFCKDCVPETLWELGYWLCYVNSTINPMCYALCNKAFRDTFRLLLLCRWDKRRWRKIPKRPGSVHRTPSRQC

[12] = target: Neuronal acetylcholine receptor (Rattus norvegicus) (UniProt P04757+P09483+P12389+P12390+P12392+P43144+Q9JLB5+P12391+P43143+P20420+Q05941); assay: % Decrease of Nicotinic acetylcholine receptor-bound radioactivity using cytisine as a radioligand.; type: protein-complex assay; parameters: scale not given: the % may be the effect or the level left; method in brief: as §1
[13] = target: Glutamate [NMDA] receptor (Homo sapiens) (UniProt Q05586+Q12879+Q13224+O15399+O60391+Q14957+Q8TCU5); assay: Percent decrease of N-methyl-D-aspartate glutamate receptor binding using MK-801; type: protein-complex assay; parameters: concentration or dose not given beside the values; method in brief: as §1
[14] = % Decrease of Phorbol Diester Receptor -bound radioactivity using PDBU as a radioligand.; parameters: scale not given: the % may be the effect or the level left; method in brief: as §1
[15] = target: T4, Glutamate receptor ionotropic AMPA (Homo sapiens) (UniProt P48058+P42263+P42262+P42261); assay: Percent decrease in Quisqualate receptor binding using AMPA; type: protein-complex assay; parameters: scale not given: the % may be the effect or the level left; method in brief: as §1
[16] = % Decrease of adenosine carrier-receptor -bound radioactivity using NBTI as a radioligand.; parameters: concentration or dose not given beside the values; method in brief: as §1
[17] = target: D(1A) dopamine receptor (Rattus norvegicus) (UniProt P18901); assay: Percent decrease in Dopamine receptor D1 binding using SCH-23390; parameters: scale not given: the % may be the effect or the level left
[18] = Percent decrease in Dopamine receptor D2 binding using spiperone; parameters: scale not given: the % may be the effect or the level left
[19] = target: Serotonin 2 (5-HT2) receptor (Rattus norvegicus) (UniProt P30994+P08909+P14842); assay: as §2; type: protein assay; parameters: scale not given: the % may be the effect or the level left; method in brief: as §1
[20] = target: T2, Adenosine receptor A1 (Homo sapiens); assay: Percent decrease in adenosine-A1-receptor binding using CPDPX; parameters: scale not given: the % may be the effect or the level left; method in brief: as §1
[21] = target: Adrenergic receptor alpha-1 (Homo sapiens) (UniProt P35348+P25100+P35368); assay: Percent decrease in Alpha-1 adrenergic receptor binding using prazosin; type: protein assay; method in brief: as §1
[22] = target: D(2) dopamine receptor (Rattus norvegicus) (UniProt P61169); assay: Percent decrease in Dopamine receptor D2 binding using spiperone; parameters: scale not given: the % may be the effect or the level left; method in brief: as §1
D(2) dopamine receptor (Rattus norvegicus), sequence (P61169 whole entry): as the sequence (P61169 whole entry) above

[23] = target: T4, Glutamate receptor ionotropic AMPA (Homo sapiens); assay: Percent decrease of Quisqualate receptor binding using AMPA; type: protein-complex assay; parameters: scale not given: the % may be the effect or the level left; method in brief: as §1

Sodium-dependent serotonin transporter (Homo sapiens), sequence (P31645 whole entry, looked up): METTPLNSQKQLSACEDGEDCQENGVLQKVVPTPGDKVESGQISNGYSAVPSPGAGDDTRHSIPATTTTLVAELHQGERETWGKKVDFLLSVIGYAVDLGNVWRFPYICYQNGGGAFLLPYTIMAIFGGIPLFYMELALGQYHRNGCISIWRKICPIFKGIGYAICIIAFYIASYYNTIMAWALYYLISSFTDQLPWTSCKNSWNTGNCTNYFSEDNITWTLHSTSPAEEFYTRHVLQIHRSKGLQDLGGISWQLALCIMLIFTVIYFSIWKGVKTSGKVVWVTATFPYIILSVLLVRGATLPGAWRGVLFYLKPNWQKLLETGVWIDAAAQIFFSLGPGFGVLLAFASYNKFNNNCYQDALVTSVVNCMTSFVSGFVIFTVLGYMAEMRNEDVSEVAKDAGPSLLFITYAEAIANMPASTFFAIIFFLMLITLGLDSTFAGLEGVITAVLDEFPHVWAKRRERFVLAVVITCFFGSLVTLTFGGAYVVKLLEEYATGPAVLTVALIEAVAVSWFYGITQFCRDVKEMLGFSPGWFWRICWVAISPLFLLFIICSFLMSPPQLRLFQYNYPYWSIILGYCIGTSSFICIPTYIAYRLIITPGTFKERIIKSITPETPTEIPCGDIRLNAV

Structure (SMILES) | Activity [1] [%] | Activity [2] [%] | Activity [3] [%] | Ki [4] [nM] | Activity [5] [%] | Activity [6] [%] | Activity [7] [%] | Activity [8] [%] | pKi (D(1A) dopamine receptor) | pKi (D(2) dopamine receptor) | Activity [9] [%] | Activity [10] [%] | Activity [11] [%] | Activity [12] [%] | Activity [13] [%] | Activity [14] [%] | Activity [15] [%] | Activity [16] [%] | Activity [17] [%] | Activity [18] [%] | further results
CN1CCc2c([nH]c3ccccc23)Cc2[nH]c3ccccc3c2CC1 | -13 | -25 | -80 | 180 | -6 | 9 | -4 | -21 | 8.02 | 7.10 | 0 | 0 | -14 | -7 | -56 | -5 | 0 | -11 | -95 | -95 | 
COc1cc2c(cc1OC)Cc1[nH]c3ccccc3c1CCN(C)CC2 | -2 | -22 | -67 | 960 | 3 | 9 | -23 | -19 | 7.04 | 6.14 | 1 | 1 | -22 | -10 | -44 | -1 | -8 | -9 | -82 | -77 | 
C[N+]12CCc3c([nH]c4ccccc34)C1c1[nH]c3ccccc3c1CC2 (configuration not stated) | -33 | -3 |  |  |  | -3 | -4 | -4 |  |  | 0 | 6 | -15 | 3 | -20 | -17 |  | 7 |  |  | Activity [19]: -32%; Activity [20]: 11%; Decrease [21]: -64%; Activity [22]: -22%; Activity [23]: 11%

Reference: ChEMBL document CHEMBL1133101, “7-Methyl-6,7,8,9,14,15-hexahydro-5H-benz[d]indolo[2,3-g]azecine: a new heterocyclic system and a new lead compound for dopamine receptor antagonists” (J Med Chem, 2000)
